# High-throughput results as filed in PubChem BioAssay.
# D1 mod = allosteric modulators of human D1 dopamine receptor; AID 641; P21728; 5.9% of 58,000 active; B-score at 10 µM; HEK293 D1, CRE-luciferase, dopamine EC30 potentiation; actives deviate in either direction;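 active means luminescence count or its row- and column-corrected plate score outside the 99.7% band of the plate's sample wells, on either side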
# Target sequence (P21728 whole entry, looked up): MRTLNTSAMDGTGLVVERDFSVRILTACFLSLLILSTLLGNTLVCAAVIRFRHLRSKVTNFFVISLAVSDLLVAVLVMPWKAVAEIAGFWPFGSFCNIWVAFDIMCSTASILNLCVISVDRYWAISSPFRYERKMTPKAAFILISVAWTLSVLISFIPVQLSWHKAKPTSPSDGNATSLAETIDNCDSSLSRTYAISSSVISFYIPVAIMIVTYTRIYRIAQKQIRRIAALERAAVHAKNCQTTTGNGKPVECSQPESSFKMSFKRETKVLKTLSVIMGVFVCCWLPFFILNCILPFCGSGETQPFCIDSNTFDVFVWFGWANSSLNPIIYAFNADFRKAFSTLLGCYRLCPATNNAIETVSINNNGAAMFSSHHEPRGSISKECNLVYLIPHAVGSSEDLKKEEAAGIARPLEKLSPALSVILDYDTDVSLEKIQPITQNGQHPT
# DAT uptake mod = human DAT dopamine uptake with cocaine, either direction. Q01959. LLC-PK1 hDAT cells, [14C]-dopamine uptake with cocaine IC80; actives deviate in either direction. B-score at 10 µM. 1.3% of 110,000 active. AID 449768;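 active means Z score or B-score, a plate-position-corrected score, falls beyond the plate's 99.7% confidence bounds, in either direction; inactive means both scores lie inside the 99.7% bounds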;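 further: scored against the spread of the other compound wells on the same plate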
# Calb biofilm kill = kills Candida albicans biofilms; C. albicans biofilm + clotrimazole, Alamar Blue; inhibition, % at 6 µM; 0.14% of 85,000 active; AID 834;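 active means inhibition above 20%; inactive means inhibition below 20%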;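 further: preformed 24 hr biofilms exposed to compound for 48 hr; 0% = biofilm without compound and 100% = blank killed by clotrimazole plus chlorhexidine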
# AP complement = orthogonal test for alternative complement pathway inhibitors; Human serum alternative complement pathway, LPS-coated ELISA, C3 deposition; tested in compound mixtures; inhibition, % at 5 µM; 0.08% of 62,000 active;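 active means inhibition above 30% in each of the two pooled mixtures holding the compound, so the lower value exceeds 30%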;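 further: 0% = serum in Mg-EGTA without compound and 100% = EDTA serum blank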
#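 Test system: human serum alternative complement pathway, C3 deposition on LPS-coated wells; also added: Plate-bound LPS; doses: 5 µM per compound in ten-compound mixtures; schedule: 1 h at 37 °C; detection: Anti-C3 ELISA, OD 450 nm; evaluation: percent inhibition of C3 deposition onto LPS; repeats: two pool placements per compound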
# MMP-13 inhibitor = blocks human MMP13 activity. P45452. MMP-13 fTHP FRET cleavage, Mca fluorescence. inhibition, % at 4 µM. 0.07% of 65,000 active. AID 570;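 active means inhibition above the mean of compound-free control plate wells plus 3 SD, cut at about 14% in these data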;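 further: 0% = DMSO wells and 100% = wells with reference MMP-13 inhibitor after basal subtraction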
# Active calls of the source: *; nt = no result shown. Shown is part of a subset that was picked to be rich in hits.
SMILES,D1 mod,DAT uptake mod,Calb biofilm kill,AP complement,MMP-13 inhibitor
CCn1c(SCC(=O)C(C)(C)C)nnc1-c1ccccn1,0.013,0.013,-7,-10,16*
CCc1cc2c(=O)c(-c3ccc4c(c3)OCCO4)coc2cc1OC(=O)c1ccco1,-2.9*,1.4,0,1,-2
CCN(CC)CCNC(=O)c1ccc2c(=O)n(CCc3ccccc3)c(=O)[nH]c2c1,-3.1*,1.2,nt,6,-25
Cc1ccc(OC(=O)C(F)(F)F)c2c1NCCC2,-0.48,-1,-3,35*,1
c1ccc(NCc2nnc3n2CCCCC3)cc1,-0.96,1.9*,7,4,-8
Cn1c(C(=O)NCCCN2CCCC2=O)cc2c(=O)n3ccccc3nc21,1.5,nt,10,15,-425
Cc1ccc(-n2ncc3c(N4CCN(c5ccccc5)CC4)ncnc32)c(C)c1,-4*,0.066,1,6,2
CCOC(=O)c1c(NC(=O)c2ccc(N3C(=O)C4C5C=CC(C5)C4C3=O)cc2)sc2c1CCCC2 (stereo unspecified),nt,0.87,nt,nt,nt
COc1cccc(C(=O)Nc2nnc(C(C)C)s2)c1,-3.3*,0.45,7,-3,2
COc1ccccc1N1CCN(CC(=O)Nc2cc(C)nn2-c2nc(C)cc(C)n2)CC1,4.8*,nt,3,9,7
Cc1ccc(S(=O)(=O)N2C(=S)SCC2(C)C)cc1,1.3,-0.43,2,-13,3
COc1cc(N/C=C(\C(C)=O)c2ccccc2)cc(OC)c1,nt,-0.59,nt,nt,nt
COc1ccc(C(=O)NC(=S)N2CCC(C)CC2)cc1,nt,-7.9*,6,nt,nt
CC1=CC(=O)c2c(O)ccc(O)c2C1=O,nt,0.12,nt,nt,nt
COc1ccc(C(=O)NC(Nc2ccccc2)C(Cl)(Cl)Cl)cc1 (stereo unspecified),nt,0.0084,nt,nt,nt
CCc1c(C)c(C#N)c2nc3ccccc3n2c1NCCN(C)C,0.84,0.66,5,nt,-3
COc1ccc(CCNC(=O)CSc2nnnn2-c2ccccc2)cc1,0.14,1.4,4,22,3
COC(=O)C1=C(C(=O)OC)[C@@H]2Nc3ccccc3[C@@]23C[C@@H](C(=O)OC)N(C(=O)c2ccco2)C3=N1,nt,-1.1,nt,nt,nt
COC(=O)c1cc(-c2ccc(OC)c(OC)c2)n[nH]1,7*,-0.46,5,-1,7
Cc1csc(C(=O)O)c1-n1cccc1,nt,-0.47,nt,nt,nt
O=C(O)CCSc1nc2ccccc2s1,-6.5*,-0.29,4,17,3
CCCCC(=O)Nc1ccc(NC(=O)C2CC2)cn1,-0.38,0.87,3,9,0
Cn1c(C(=O)N2CCN(C(=O)c3ccco3)CC2)cc2c(=O)n(C)c3ccccc3c21,0.39,2.2*,3,8,-4
CC(C)n1c(SCC(=O)Nc2nc3c(s2)CCCC3)nc2c1c(=O)n(C)c(=O)n2C,nt,0.18,0,nt,nt
Cc1ccc(C(C(=O)NC(C)(C)C)N(CC2CCCO2)C(=O)Cn2nnc(-c3ccc(C)o3)n2)cc1 (stereo unspecified),-4.2*,-0.43,5,1,5
SMILES,D1 mod,DAT uptake mod,Calb biofilm kill,AP complement,MMP-13 inhibitor
CCOC(=O)C[C@H]1c2cc(F)ccc2S(=O)(=O)N1C1CCCC1,nt,-0.18,nt,nt,nt
COc1ccc(C(=O)Nn2c(SCC(=O)NCC3CCCO3)nc3ccccc3c2=O)cc1 (stereo unspecified),-5.4*,-8.4*,10,1,0
CCN(CC)S(=O)(=O)c1csc(C(=O)NCc2ccccc2)c1,nt,2.6*,11,13,7
COc1ccc(/C=N/n2c(=S)n(C)c3ccccc32)cc1OC,nt,1.2,50*,nt,nt
CCCc1nnc(SCC(=O)N2C(C)CCCC2C)n1CC1CCCO1 (stereo unspecified),nt,-1.4,10,nt,nt
CCCC(=O)NC(C)c1nc(-c2ccc(C)cc2)no1 (stereo unspecified),nt,-0.56,nt,nt,nt
COCCCNC(=O)CN1CCN(Cc2ccc(Cl)cc2)C1=O,nt,-0.33,1,nt,nt
CC(C)Nc1nc(NC(C)C)nc(N(C)N)n1,nt,1.2,nt,nt,nt
CC(C)n1c(SCC(=O)Nc2ccccc2N2CCOCC2)nc2c1c(=O)n(C)c(=O)n2C,nt,-0.93,-9,nt,nt
COc1ccc(CC(=O)Nc2cccc(-c3nnc(-c4ccco4)o3)c2)cc1,nt,-0.081,nt,10,-34
O=C(Nc1ccc2c(c1)OCO2)c1ccc2nc[nH]c2c1,nt,-1.9*,-2,nt,nt
Cc1cc(C(=O)CSc2nnnn2-c2ccc(O)cc2)c(C)n1Cc1ccc2c(c1)OCO2,nt,-0.77,nt,-2,-4
COc1cc(-c2nn3c(COc4ccccc4)nnc3s2)cc(OC)c1OC,nt,0.5,6,nt,-8
CC(=O)C(=Nc1ccc(Cl)cc1Cl)NNc1cccc(Cl)c1,nt,-1.5,3,nt,nt
CCOC(=O)CN(C(=O)CSc1nnc(Cc2ccccc2)n1-c1ccc(C)cc1)c1ccccc1,nt,2.7*,4,nt,nt
CN1C2=NCCN2C(=O)c2ccccc21,nt,-0.03,5,nt,nt
O=C(Nc1ccc2c(c1)OCO2)c1noc2c1CCCCC2,-4.4*,-1.9,-1,6,-2
CC1=NC(C(F)(F)F)(C(F)(F)F)C(C#N)=C(C)N1,0.15,-3.8*,6,1,3
CCCCOC(=O)c1[nH]c2c(c1C)C(=O)CC(c1cc(OC)c(OC)c(OC)c1)C2 (stereo unspecified),-3.4*,1.2,7,5,2
COC(=O)C1=C(C(=O)OC)[C@@H]2N(C)c3ccccc3[C@@]23C[C@@H](CO)N=C3N1,nt,-1,nt,nt,nt
O=C(CCCCCNc1nc(=S)[nH]c2ccccc12)N1CCN(c2ccccn2)CC1,-0.0021,2.8*,7,15,-1
CC/C(=C\C(=O)c1ccncc1)Nc1ccc(O)cc1,0.22,3*,8,-3,1
CC(C)c1ccc(C(=O)CC2(O)C(=O)N(CN3CCOCC3)c3ccccc32)cc1 (stereo unspecified),nt,0.44,-6,nt,nt
Cc1ccccc1Nc1nc(-c2sc(NC(=O)c3cccc(Cl)c3)nc2C)cs1,nt,1.7*,nt,nt,nt
O=C(CN1C(=O)NC2(CCCCCCC2)C1=O)N1CCN(C(=O)c2ccco2)CC1,nt,-0.00014,3,nt,nt
CN(C)CC1CCCCC1C1(O)c2ccccc2CSc2sccc21 (stereo unspecified),nt,-1.2,-2,nt,nt
CN(C)c1ccc(-c2ccc([C@H]3[C@@H]4C=CCC[C@@]4(C)C(=O)N3Cc3ccccc3)c(F)c2)cc1,nt,0.39,nt,nt,nt
Cc1cccc(-c2nnc(SCC#N)n2-c2ccccc2)c1,-0.63,0.22,9,-6,-8
CCOC(=O)N1CCC(Nc2ccc3nnc(-c4ccccc4)n3n2)CC1,-3*,2.2,9,21,-3
O=C(Nc1ccc(CN2CCOCC2)cc1)c1cc2ccccn2n1,-7.3*,0.22,9,6,3
